Published values gathered from unrelated publications.
Lines come from different studies, so protocols differ. In brackets after ≈: the same amount, converted by molar mass.
Organism: Escherichia coli
Observed: microbial growth

SMILES	test	system	setting	MIC [µg/mL]
COC(=O)c1cc(-c2cccc(NC(=O)Nc3ccc(F)cc3)c2)on1	broth dilution	ATCC25922	–	> 64
CC1(C)S[C@@H]2[C@H](NC(=O)[C@H](N)c3ccccc3)C(=O)N2[C@H]1C(=O)O	broth dilution	ATCCBAA2469	–	> 64
COC(=O)c1cc(-c2cccc(NC(=S)Nc3cccc(Cl)c3)c2)on1	broth dilution	ATCC25922	–	> 64
C[n+]1c(/C=C/c2c[nH]c3ccccc23)cc(/C=C2\Sc3ccccc3N2CCCN2CCOCC2)c2ccccc21.[I-]	broth dilution	ATCCBAA2469	–	64
CCCCCCCCCCCC(=O)OC[C@H]1O[C@@H](n2cc(C)c(=O)[nH]c2=O)C[C@@H]1O	broth dilution	–	–	2 (≈ 4.71 µM)
COC(=O)c1cc(-c2cccc(NC(=O)Nc3cccc(C(F)(F)F)c3)c2)on1	broth dilution	ATCC25922	–	> 64
C[C@H]1COCCN1c1nc(NCc2cccnc2C(F)(F)F)c2cccnc2n1	broth dilution	25922	–	128 (≈ 317 µM)
Oc1cc(Cl)ccc1Oc1ccc(Cl)cc1Cl	broth dilution	MG1655	clinical isolate	0.5 (≈ 1.73 µM)
COC(=O)c1cc(-c2cccc(NC(=O)Nc3c(C)cccc3C)c2)on1	broth dilution	ATCC25922	–	> 64
CC1CCN(CCCN2/C(=C/c3cc[n+](C)c4ccccc34)Sc3ccccc32)CC1.[I-]	broth dilution	ATCCBAA2469	–	0.5
COC(=O)c1cc(-c2cccc(NC(=O)Nc3ccc(C(F)(F)F)cc3)c2)on1	broth dilution	ATCC25922	–	> 64
Fc1c(F)c(F)c(F)c(F)c1F	–	ATCC25922	–	> 250
C[C@H]1COc2c(N3CCN(C)CC3)c(F)cc3c(=O)c(C(=O)O)cn1c23	broth dilution	ATCC25922	–	0.0156 (≈ 0.0432 µM)
CN[C@H](CC(C)C)C(=O)N[C@H]1C(=O)N[C@@H](CC(N)=O)C(=O)N[C@H]2C(=O)N[C@H]3C(=O)N[C@H](C(=O)N[C@H](C(=O)O)c4cc(O)cc(O)c4-c4cc3ccc4O)[C@H](O)c3ccc(c(Cl)c3)Oc3cc2cc(c3O[C@@H]2O[C@H](CO)[C@@H](O)[C@H](O)[C@H]2O[C@H]2C[C@](C)(N)[C@H](O)[C@H](C)O2)Oc2ccc(cc2Cl)[C@H]1O	–	ATCC10798	–	> 32
CN[C@@H]1[C@H](O)[C@H](NC)[C@H]2O[C@@]3(O)C(=O)C[C@@H](C)O[C@H]3O[C@@H]2[C@H]1O	broth dilution	K12, K12	–	25 (≈ 75.2 µM)
C[n+]1c(/C=C/c2ccc(O)cc2)cc(/C=C2\Sc3ccccc3N2CCCN2CCOCC2)c2ccccc21.[I-]	broth dilution	ATCCBAA2469	–	8
COc1cc(O)c2c(c1)/C=C/C[C@H](O)[C@H](O)C(=O)/C=C/C[C@H](C)OC2=O	–	–	–	> 500
CO[C@H]1/C=C/O[C@@]2(C)Oc3c(C)c(O)c4c(O)c(c(/C=N/N5CCN(C)CC5)c(O)c4c3C2=O)NC(=O)/C(C)=C\C=C\[C@H](C)[C@H](O)[C@@H](C)[C@@H](O)[C@@H](C)[C@H](OC(C)=O)[C@@H]1C	broth dilution	ATCCBAA2469	–	> 64
CCCCCCC#Cc1cncc(-c2nnc(SCc3cc([N+](=O)[O-])cc([N+](=O)[O-])c3)n2C)c1	–	–	–	≥ 20
